Only some compounds are listed: those with a hit (about 4.6% of all), similar ones and a draw of the others.
Mdm2 ligase inh – MDM2-luciferase reporter signal enhancers, primary screen, MDM2 E3 ligase inhibitor project, cell-based, luminescence, 1536-well; cell-based MDM2 ubiquitination luciferase reporter, 2 h; 0 = plate control, 100 = twice control, blank-subtracted; signal enhancement, % at 5 µM; AID 1230, 2008; 210,000 tested, 0.11% active; E3 ubiquitin-protein ligase Mdm2 (Homo sapiens), Q00987;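 active = signal enhancement of 30% or more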;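 note: luminescence tracks abundance of the self-degrading MDM2-luciferase fusion protein; higher signal means inhibition of MDM2 E3 ligase activity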
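Material: stable MDM2–luciferase fusion reporter cells / Quantity: 2000 cells/well / Dosing: single 5 µM compound dose, 0.2% final DMSO / Buffer or medium: DMEM / Schedule: 4 h cell settling then 2 h compound exposure, 37 °C / Detection: luminescence with SteadyLite reagent, 15 min at room temperature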
STAT1 act – STAT1 signaling activators, primary screen, cell-based, HTS, luciferase reporter. activation (% of control), % at 5.5 µM. NIH 3T3 STAT1-luciferase reporter, IFN-gamma, luminescence; 100% = IFN-gamma alone, no compound. 200,000 tested, 2.6% active;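 active = activation above the screen-wide mean activation plus 3 SD, cut at about 130% in these data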;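 note: raw ratio to IFN-gamma control signal so 100% means no change and 0% no light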
APP 5'UTR act – activators of APP 5'UTR luciferase reporter, primary screen, SH-SY5Y cells. 190,000 tested, 1% active. SH-SY5Y APP 5'UTR luciferase reporter, luminescence; zero percent = DMSO vehicle wells. activation, % at 2 µM. AID 1276, 2008;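 active = activation above a set limit, based on mean plus 3 SD of controls, cut at about 140% in these data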
p97 inhibitor – inhibitors of human p97 ATPase, primary screen, biochemical | recombinant p97 ATPase, Kinase-Glo ATP luminescence, 3 h | AID 1481, 2009 | 220,000 tested, 0.42% active | inhibition, % at 8 µM; in the data active = inhibition above about 15%;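 note: 0% = DMSO vehicle and 100% = wells lacking enzyme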
Target sequence (P55072 whole entry, looked up): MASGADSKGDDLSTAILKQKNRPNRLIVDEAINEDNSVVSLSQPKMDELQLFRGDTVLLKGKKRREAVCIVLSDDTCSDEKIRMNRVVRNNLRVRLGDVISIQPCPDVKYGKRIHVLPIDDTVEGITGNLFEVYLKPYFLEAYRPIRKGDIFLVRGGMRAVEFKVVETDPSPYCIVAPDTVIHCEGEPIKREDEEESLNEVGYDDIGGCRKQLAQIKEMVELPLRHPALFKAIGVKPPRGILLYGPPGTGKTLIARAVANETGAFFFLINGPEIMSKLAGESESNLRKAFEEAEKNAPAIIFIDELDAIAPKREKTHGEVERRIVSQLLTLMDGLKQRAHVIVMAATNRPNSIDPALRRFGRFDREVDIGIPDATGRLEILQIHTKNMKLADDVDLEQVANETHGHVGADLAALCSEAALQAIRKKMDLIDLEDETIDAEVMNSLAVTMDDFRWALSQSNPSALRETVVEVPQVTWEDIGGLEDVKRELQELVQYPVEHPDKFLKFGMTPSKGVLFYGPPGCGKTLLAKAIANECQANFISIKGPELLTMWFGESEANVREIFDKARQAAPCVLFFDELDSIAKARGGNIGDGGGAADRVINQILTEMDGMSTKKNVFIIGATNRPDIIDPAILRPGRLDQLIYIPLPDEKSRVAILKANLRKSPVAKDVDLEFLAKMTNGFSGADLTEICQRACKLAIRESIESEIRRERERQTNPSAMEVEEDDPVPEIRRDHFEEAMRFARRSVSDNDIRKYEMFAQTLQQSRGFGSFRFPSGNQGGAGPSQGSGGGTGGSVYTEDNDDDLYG
Wee1 stabilizer – Wee1 degradation inhibitors, primary screen, cell-based, HeLa, Wee1K328M-luciferase, luminescence; Wee1-like protein kinase (Homo sapiens), P30291; HeLa Luc-Wee1K328M stability; 100% = proteasome inhibitor MG132 effect; reporter increase, % at 5 µM; 220,000 tested, 1.2% active; AID 1321, 2008;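 active = activation above the mean of all tested compounds plus 3 SD, set per screening run, cut at about 8.8% in these data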;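 note: cells exposed to compound for 20 h before luminescence read; 0% = DMSO alone and 100% = MG132 at 30 µM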
NF-kB expr up – activators of NF-kB expression in neurons, primary screen, cell-based, HTS | human neuronal cells, NF-kB reporter expression; stronger effect = higher value | fold change at 12.5 µM | 190,000 tested, 1.6% active; in the data active = fold change above about 3.3
STAT1 act conf – STAT1 signaling activators, confirmation, cell-based, HTS, luciferase reporter | NIH 3T3 STAT1-luciferase reporter, IFN-gamma potentiation, luminescence; 100% = IFN-gamma EC80 alone, no compound | 1,200 tested, 97% active | activation (% of control), % at 5.7 µM | shares compounds with STAT1 act;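 active = activation above a set limit carried over from the earlier primary STAT1 screen, cut at about 140% in these data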;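 note: simple ratio to median IFN-gamma plus DMSO wells so 0% means no light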
NFkB act – NF-kB reporter activators, TNF-alpha stimulated, counter-screen for STAT1 activator project, cell-based, HEK293T, luciferase luminescence; 1,200 tested, 43% active; activation (% of control), % at 5.7 µM; AID 1306, 2008; shares compounds with STAT1 act; 100% = TNF-alpha with vehicle only;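 active = activation above the mean of solvent-only control wells plus 3 SD, set per campaign, cut at about 130% in these data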;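 note: TNF-alpha given at a submaximal dose yielding about 80% of full reporter signal; values are well signal over median control so 100% means no change and 0% no light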
STAT3 act STAT1c – STAT3 reporter activation by STAT1 hits, confirmation, counter-screen for STAT1 activator project, U3A cells, luciferase, luminescence. activation (% of control), % at 5.7 µM. AID 1316, 2008. IL-6; cells lack STAT1; 100 = IL-6 alone, no compound effect. shares compounds with STAT1 act. 1,200 tested, 46% active;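 active = activation above the solvent-only control well mean plus 3 SD, set per plate batch, cut at about 110% in these data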;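 note: 0% = no luminescence and 100% = median IL-6 plus DMSO wells; higher means more STAT3 reporter activation so hits are non-selective activators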
An asterisk follows results filed as active; x = no result shown.

SMILES	Mdm2 ligase inh	STAT1 act	APP 5'UTR act	p97 inhibitor	Wee1 stabilizer	NF-kB expr up	STAT1 act conf	NFkB act	STAT3 act STAT1c
COc1ccc(N=c2sc3ccccc3n2C)cc1	-9	151*	134	-1	1	5.6*	208*	135*	111*
N#CC1CC(c2ccccc2)=NN1c1ccccc1[N+](=O)[O-] (centres undefined)	3	156*	67	6	10*	1.1	155*	129	124*
COc1cc(/C=N/NC(=O)CN2CCCCC2)ccc1OCc1ccc(Br)cc1	4	176*	134	7	1	4.5*	178*	136*	119*
COc1ccc(NC(=O)C/C(C)=N/NC(=O)C(=O)Nc2cccc(Cl)c2C)c(OC)c1	-9	108	-4	6	2	1	x	x	x
N#C/C(=C\c1ccc(N2CCOCC2)cc1)c1ccccc1	-6	174*	208*	2	5	2.5	226*	143*	108
CCCCNc1ncnc2c1cnn2-c1ccc(Cl)cc1	-18	158*	-33	1	6	7.2*	249*	140*	106
O=[N+]([O-])c1cccnc1NCCc1ccccc1	-9	151*	76	1	0	2.3	163*	129	117*
Cc1cccc2nc(CSc3ccccc3C(=O)O)cn12	-3	99	4	2	-2	1.1	x	x	x
CCOC(=O)C(C(=O)Nc1nc2ccccc2s1)C1CCCCC1 (centres undefined)	-15	103	13	1	4	0.88	x	x	x
Nc1nc(-c2ccc(Cl)cc2)nnc1-c1ccc(Br)cc1	-29	165*	194*	4	-3	3.8*	191*	143*	105
O=C(Cc1ccc2c(c1)CCCC2)Nc1ccc2ccccc2c1	-3	118	4	7	0	0.74	x	x	x
CC(C)(C)c1ccc(S(=O)(=O)Nc2cccc(C3OCCCO3)c2)cc1	-4	91	10	-1	1	0.83	x	x	x
O=C(Cn1cnc2c(nnn2Cc2ccc(F)cc2)c1=O)Nc1ccccc1	x	x	x	-1	5	x	x	x	x
Clc1ccc(-c2cnn3c(-c4ccncc4)ccnc23)cc1	-40	157*	221*	1	2	3.6*	237*	132	109
C[C@H](N)c1nnc(SCC(N)=O)o1	-7	x	x	0	0	x	x	x	x
O=C(Nc1ncc(Cc2ccccc2Cl)s1)C1CCCO1 (centres undefined)	6	151*	70	8	-1	3.9*	166*	134*	149*
COc1ccc(/C=N/NC(=O)CSCc2ccc([N+](=O)[O-])cc2)cc1OC	-7	101	2	1	3	1.1	x	x	x
O=C(c1ccccc1)c1nc2ccccc2n(CCCn2c(=O)c(C(=O)c3ccccc3)nc3ccccc32)c1=O	-11	95	14	1	-1	0.88	x	x	x
CS(=O)(=O)c1cnc2c(-c3ccc(F)cc3)cnn2c1N	-5	162*	33	-3	0	3.5*	189*	125	106
COc1cc([C@@H]2c3cc4c(cc3[C@@H](NC3CCN(Cc5ccccc5)CC3)[C@H]3COC(=O)[C@H]23)OCO4)cc(OC)c1O	-7	x	x	x	x	x	x	x	x
N#CCCN1CCN(C2=NC(=O)/C(=C\c3cccs3)S2)CC1	7	114	-2	3	5	1.5	x	x	x
CC(C)c1cccc(C(C)C)c1NC(=O)c1ccccc1	-3	88	9	2	2	1.4	x	x	x
NS(=O)(=O)c1ccc(N/C=C\C(=O)c2ccncc2)cc1	-5	108	-23	8	-2	1.1	x	x	x
OCc1cn(-c2ccccc2)nc1-c1cc2ccccc2o1	-28	167*	86	-7	7	9.7*	213*	139*	107
CCn1c(C)nc2cc(C(=O)NNC(=S)Nc3ccccc3)ccc21	-19	160*	185*	5	0	1.9	228*	141*	118*
SMILES	Mdm2 ligase inh	STAT1 act	APP 5'UTR act	p97 inhibitor	Wee1 stabilizer	NF-kB expr up	STAT1 act conf	NFkB act	STAT3 act STAT1c
O=c1/c(=C\c2ccc3c(c2)OCO3)sc2n1CCCN=2	-31	154*	94	-5	8	4.7*	200*	139*	107
COc1cccc(-c2nc3ccccc3s2)c1	-6	156*	143*	-9	3	7.8*	207*	121	118*
CCOC(=O)c1c(C)[nH]c(N=Nc2ccc(C)cc2)c1C	-5	154*	141*	-7	2	4.1*	230*	146*	102
CCCCN(CCCC)CCNC(=O)CSCc1ccc(C)cc1	-3	93	3	-7	8	0.84	x	x	x
CCOc1cccc2cc(-c3csc(NC(=O)CCC(=O)NCCCN4CCC(C)CC4)n3)c(=O)oc12	-6	152*	176*	2	4	5.5*	157*	126	124*
Nc1c(C(=O)O)cnc2c(-c3ccc(Cl)cc3)cnn12	-17	194*	122	4	3	4.9*	219*	132	152*
CC(C)Oc1ccc2c(=O)c(-c3ccccc3)coc2c1	x	156*	163*	0	2	9.5*	219*	122	90
Cc1cc([N+](=O)[O-])nn1CCCC(=O)Nc1cccc(Cl)c1Cl	-7	99	-19	-7	-3	1	x	x	x
O=S(=O)(Nc1ccc(-c2cn3ccsc3n2)cc1)c1ccc2c(c1)OCCO2	-3	101	14	7	2	1.8	x	x	x
Cc1ccc(C2=Nc3cccnc3C(c3ccccc3)=NN2)cc1	-4	156*	113	7	-3	2.6	202*	143*	115*
O=C(CN(Cc1cccs1)C(=O)CNS(=O)(=O)c1ccc(Cl)cc1)NCC1CCCO1 (centres undefined)	-4	98	8	5	5	0.92	x	x	x
Cc1nc(Oc2ccc(S(=O)(=O)N3CCOCC3)cc2Cl)c2c3c(sc2n1)CCCC3	7	107	6	-5	6	1.2	x	x	x
